{"source": "paper PMC10512781", "about": "(Journal of medicinal chemistry, 2022)", "key": {"[1]": {"system": "human pancreatic cancer cell lines", "conditions": "at 300 μM; cited from earlier work"}, "[2]": {"system": "CHO cells", "conditions": "at 1 mM; cited from earlier work"}, "[3]": {"system": "CHO-K1 cells", "assay": "48 h growth inhibition by assay reagents", "assay_type": "cell-based, Chinese hamster", "conditions": "read-out: 48 h CHO-K1 IC50; CHO-K1, 48 h"}, "[4]": {"system": "polyamine import in L3.6pl cells", "assay": "Radiolabeled spermidine", "assay_type": "cell-based, human", "conditions": "for basal 3H-Spd uptake: 24 h treatment prior to 3H-Spd for 15 min; for 3H-Spd import in combination with DFMO vs DFMO-only: 72 h with DFMO + compound prior to 3H-Spd for 15 min", "procedure,_shortened": "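L3.6pl cells pretreated 24 h with test compound, then exposed to 3H-spermidine for 15 min. Radioactive counts normalised to lysate protein measured by BCA assay. Triplicate conditions; reported as pmol 3H-Spd/μg protein ± standard deviation.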"}, "[5]": {"system": "c-Myc protein in L3.6pl cells", "assay": "Western blot, c-Myc protein level", "assay_type": "cell-based, human", "conditions": "24 h", "procedure,_shortened": "(§1)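 L3.6pl cells (400,000 in 2 mL RPMI 1640, 10% FBS, 1% antibiotic–antimycotic) held overnight at 37 °C, 5% CO2, then treated 24 h with test compound or DMSO. Lysed in RIPA with protease and phosphatase inhibitors. Membranes blocked in 5% skim milk/PBST for 1 h, primary antibody overnight at 4 °C (c-Myc 1:1000, FUBP1 1:1000, p21 1:100, GAPDH 1:40,000), secondary 1 h, chemiluminescence on X-ray film. Repeated at least three times.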"}, "[6]": {"system": "p21 protein in L3.6pl cells", "assay": "Western blot, p21 protein level", "assay_type": "cell-based, human", "conditions": "24 h", "procedure,_shortened": "as §1"}, "[7]": {"system": "FUBP1 protein in L3.6pl cells", "assay": "Western blot, FUBP1 protein level", "assay_type": "cell-based, human", "conditions": "24 h", "procedure,_shortened": "as §1"}, "[8]": {"system": "c-Myc mRNA in L3.6pl cells", "assay": "qRT-PCR, c-Myc mRNA", "assay_type": "cell-based, human", "conditions": "24 h, qRT-PCR vs matched vehicle control", "procedure,_shortened": "(§2)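 For qRT-PCR, L3.6pl cells (400,000) in RPMI 1640 with 10% FBS and 1% antibiotic–antimycotic were seeded in 6-well dishes and held overnight at 37 °C, 5% CO2. Next day they were treated with test compound or DMSO vehicle at 37 °C, then mRNA was measured by quantitative real-time PCR.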"}, "[9]": {"system": "p21 mRNA in L3.6pl cells", "assay": "qRT-PCR, p21 mRNA", "assay_type": "cell-based, human", "conditions": "24 h, qRT-PCR vs matched vehicle control", "procedure,_shortened": "as §2"}, "[10]": {"molecular_target": "T1, FUBP1 binding to the FUSE c-myc promoter region in L3.6pl cells (Homo sapiens, UniProt Q96AE4)", "T1 sequence (Q96AE4 1-644)": "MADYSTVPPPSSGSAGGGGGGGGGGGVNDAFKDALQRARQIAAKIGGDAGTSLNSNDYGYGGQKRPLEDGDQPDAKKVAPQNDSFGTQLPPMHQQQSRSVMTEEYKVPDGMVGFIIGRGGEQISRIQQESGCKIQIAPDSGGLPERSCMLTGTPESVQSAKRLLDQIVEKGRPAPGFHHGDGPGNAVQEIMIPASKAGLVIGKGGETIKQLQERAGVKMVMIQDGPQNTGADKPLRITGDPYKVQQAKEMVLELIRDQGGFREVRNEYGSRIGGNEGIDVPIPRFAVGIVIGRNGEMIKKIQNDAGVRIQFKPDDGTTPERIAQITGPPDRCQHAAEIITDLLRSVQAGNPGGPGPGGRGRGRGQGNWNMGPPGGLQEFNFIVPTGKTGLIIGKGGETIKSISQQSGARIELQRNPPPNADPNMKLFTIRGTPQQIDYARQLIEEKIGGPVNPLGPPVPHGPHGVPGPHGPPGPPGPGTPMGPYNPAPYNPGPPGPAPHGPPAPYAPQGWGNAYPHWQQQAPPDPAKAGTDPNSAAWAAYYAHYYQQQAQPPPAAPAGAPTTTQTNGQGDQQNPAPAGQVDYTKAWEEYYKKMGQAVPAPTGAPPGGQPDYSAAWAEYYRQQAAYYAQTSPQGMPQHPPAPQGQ", "assay": "Chromatin immunoprecipitation", "assay_type": "cell-based", "conditions": "60 μM, 24 h, vs untreated", "procedure,_shortened": "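L3.6pl cells seeded at 300,000 cells/mL in RPMI 1640 with 10% FBS and 1% antibiotic–antimycotic, then held overnight at 37 °C, 5% CO2. Treated 24 h with test compound (60 μM) or 0.6% DMSO, then fixed in 1% formalin for 10 min. Sonicated chromatin (20–25 μg) was precleared and immunoprecipitated overnight at 4 °C with FUBP1 antibody, with H4Ac and rabbit IgG controls. Samples were de-crosslinked overnight at 65 °C, and FUSE c-Myc DNA measured by q-PCR. Mean fold change ± S.E.M., n = 2.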"}, "[11]": {"molecular_target": "T2, GST-FUBP1 (KH3-KH4) binding to FUSE oligo (Oligo-KH4) (Homo sapiens, UniProt Q96AE4)", "T2 sequence (Q96AE4 278-447 limits assumed)": "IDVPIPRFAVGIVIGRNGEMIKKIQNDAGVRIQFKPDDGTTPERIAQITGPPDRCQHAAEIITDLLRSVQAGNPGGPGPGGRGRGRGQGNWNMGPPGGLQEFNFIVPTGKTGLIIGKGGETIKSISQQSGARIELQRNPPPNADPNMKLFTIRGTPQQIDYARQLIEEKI", "assay": "Gel shift assay", "conditions": "30 and 60 μM vs DMSO control"}, "[12]": {"system": "native polyamine levels in L3.6pl cells", "assay": "Intracellular polyamine quantitation by HPLC", "assay_type": "cell-based, human", "conditions": "60 μM, 24 h, vs vehicle (0.6% DMSO)", "procedure,_shortened": "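Polyamines measured by HPLC. L3.6pl cells seeded at 100,000 cells/mL in RPMI 1640 with 250 μM aminoguanidine and held overnight at 37 °C, 5% CO2. Next day treated with test compound (60 μM) or 0.6% DMSO vehicle for 24 h at 37 °C, then intracellular native polyamines quantified.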"}, "[13]": {"system": "CHO-K1 cells", "assay": "Cytotoxicity assay", "assay_type": "cell-based, Chinese hamster", "conditions": "CHO-K1, 384-well; maximum tolerated concentration (≥90% relative growth)"}, "[14]": {"system": "L3.6pl pancreatic cancer cells", "conditions": "DFMO 8 mM, 48 h, cited from earlier work"}, "[15]": {"system": "FUBP1", "conditions": "NMR study; cited from earlier work"}}, "note": "“Also recorded” adds a separate entry of the source. Read-outs that look alike come from different tables or passages of the source.", "data": [{"smiles": "N=C(N)NN", "note": "[AG, aminoguanidine]", "values": [{"measurement": "toxicity", "setting": "[1]", "result": "not toxic"}, {"measurement": "toxicity", "setting": "[2]", "result": "not toxic"}]}, {"smiles": "NCCCCNCCCCNCc1c2ccccc2cc2ccccc12", "note": "[Ant44, N^1-(9-anthracenylmethyl)-homospermidine]", "values": [{"measurement": "IC50", "setting": "[3]", "result": 2, "unit": "µM"}]}, {"smiles": "CNCCCCNCCCCNCc1cc(CNCCCCNCCCCNC)cc(CNCCCCNCCCCNC)c1.Cl.Cl.Cl.Cl.Cl.Cl.Cl.Cl.Cl", "note": "[Compound 5]", "values": [{"measurement": "basal 3H-Spd uptake", "setting": "[4]", "result": "blocked significant spermidine uptake"}, {"measurement": "3H-Spd import in combination with DFMO vs DFMO-only", "setting": "[4]", "result": "statistically significant reduction in ^3H-Spd import"}]}, {"smiles": "COc1ccc(C(=O)Nc2ccc(N3CCN(c4cc(Cl)ccc4C)CC3)cc2C(=O)O)cc1", "note": "[Compound 9, 5-[4-(5-Chloro-2-methyl-phenyl)-piperazin-1-yl]-2-(4-methoxybenzoylamino)-benzoic Acid]", "values": [{"measurement": "basal 3H-Spd uptake", "setting": "[4]", "result": "did not block the uptake of ^3H-Spd"}, {"measurement": "3H-Spd import in combination with DFMO vs DFMO-only", "setting": "[4]", "result": "did not significantly inhibit ^3H-Spd import"}, {"measurement": "c-Myc protein expression", "setting": "[5]", "result": "reduced c-Myc protein expression"}, {"measurement": "p21 protein expression", "setting": "[6]", "result": "increased p21 protein expression in a dose-dependent manner; also recorded: superior in terms of inducing p21"}, {"measurement": "FUBP1 protein levels", "setting": "[7]", "result": "did not affect FUBP1 protein levels"}, {"measurement": "c-Myc mRNA level", "setting": "[8]", "result": "significantly decreased for c-Myc"}, {"measurement": "p21 mRNA level", "setting": "[9]", "result": "increased for p21"}, {"measurement": "FUSE c-Myc DNA pulled down with FUBP1 antibody", "setting": "[10]", "result": "reduced levels of c-Myc FUSE DNA"}, {"measurement": "FUBP1 (KH3-KH4)-FUSE DNA bound complex", "setting": "[11]", "result": "dose-dependent decrease"}, {"measurement": "intracellular polyamine levels", "setting": "[12]", "result": "significantly lower polyamine levels"}]}, {"smiles": "COc1ccccc1C(=O)Nc1ccc(N2CCN(Cc3ccccn3)CC2)cc1C(=O)O", "note": "[Compound 54, 2-(2-Methoxybenzamido)-5-(4-(pyridin-2-ylmethyl)piperazin-1-yl)benzoic Acid]", "values": [{"measurement": "Cytotoxicity MTC", "setting": "[13]", "result": "> 40", "unit": "µM"}]}, {"smiles": "COc1ccccc1C(=O)Nc1ccc(N2CCC(Oc3ccccc3)CC2)cc1C(=O)O", "note": "[Compound 63, 2-(2-Methoxybenzamido)-5-(4-phenoxypiperidin-1-yl)benzoic Acid]", "values": [{"measurement": "c-Myc protein expression", "setting": "[5]", "result": "reduced c-Myc"}, {"measurement": "p21 protein expression", "setting": "[6]", "result": "increased p21 protein levels"}]}, {"smiles": "NCCC[C@](N)(C(=O)O)C(F)F", "note": "[DFMO, difluoromethylornithine]", "values": [{"measurement": "relative growth (compared to an untreated control)", "setting": "[14]; with rescuing spermidine 1 μM", "result": 103, "unit": "%"}, {"measurement": "intracellular putrescine", "setting": "[14]; with spermidine 1 μM", "result": "no detectable intracellular putrescine"}, {"measurement": "intracellular spermidine", "setting": "[14]; with spermidine 1 μM", "result": 6.4, "unit": "nmol/mg protein"}, {"measurement": "intracellular spermine", "setting": "[14]; with spermidine 1 μM", "result": 17.4, "unit": "nmol spermine/mg protein"}, {"measurement": "intracellular putrescine", "setting": "[14]", "result": "no detectable intracellular putrescine"}, {"measurement": "intracellular spermidine", "setting": "[14]", "result": 2.1, "unit": "nmol/mg protein"}, {"measurement": "intracellular spermine", "setting": "[14]", "result": 18.6, "unit": "nmol spermine/mg protein"}, {"measurement": "relative growth (compared to an untreated control)", "setting": "[14]", "result": 64, "unit": "%"}]}, {"smiles": "Nc1ccccc1C(=O)O", "note": "[anthranilic acid]", "values": [{"measurement": "binding to FUBP1", "setting": "[15]", "result": "very low affinity"}]}]}
